Consider 15 compounds from ChEMBL document CHEMBL4130522, “Synthesis and Pharmacological Evaluation of Selective Histone Deacetylase 6 Inhibitors in Melanoma Models” (ACS Med Chem Lett, 2017).

The term IC50 denotes the midpoint of a concentration-inhibition curve. For orientation: half-life means how long it takes for the measured level to halve.

Molecules are shown by their SMILES. The source made the active and inactive calls. No cut-off for these calls is given here.

One series concerns the target Histone deacetylase 1 (Homo sapiens, UniProt Q13547). Description: Inhibition of recombinant human full length HDAC1 expressed in baculovirus infected Sf9 insect cells using p53 (379 to 382 residues) derived RHKKAc as substrate preincubated for 5 to 10 mins followed by substrate addition measured after 2 hrs by fluorescence assay.
For series [1], the target named is T1, Protein deacetylase HDAC6 (Homo sapiens, UniProt Q9UBN7).
T1 sequence (Q9UBN7 whole entry): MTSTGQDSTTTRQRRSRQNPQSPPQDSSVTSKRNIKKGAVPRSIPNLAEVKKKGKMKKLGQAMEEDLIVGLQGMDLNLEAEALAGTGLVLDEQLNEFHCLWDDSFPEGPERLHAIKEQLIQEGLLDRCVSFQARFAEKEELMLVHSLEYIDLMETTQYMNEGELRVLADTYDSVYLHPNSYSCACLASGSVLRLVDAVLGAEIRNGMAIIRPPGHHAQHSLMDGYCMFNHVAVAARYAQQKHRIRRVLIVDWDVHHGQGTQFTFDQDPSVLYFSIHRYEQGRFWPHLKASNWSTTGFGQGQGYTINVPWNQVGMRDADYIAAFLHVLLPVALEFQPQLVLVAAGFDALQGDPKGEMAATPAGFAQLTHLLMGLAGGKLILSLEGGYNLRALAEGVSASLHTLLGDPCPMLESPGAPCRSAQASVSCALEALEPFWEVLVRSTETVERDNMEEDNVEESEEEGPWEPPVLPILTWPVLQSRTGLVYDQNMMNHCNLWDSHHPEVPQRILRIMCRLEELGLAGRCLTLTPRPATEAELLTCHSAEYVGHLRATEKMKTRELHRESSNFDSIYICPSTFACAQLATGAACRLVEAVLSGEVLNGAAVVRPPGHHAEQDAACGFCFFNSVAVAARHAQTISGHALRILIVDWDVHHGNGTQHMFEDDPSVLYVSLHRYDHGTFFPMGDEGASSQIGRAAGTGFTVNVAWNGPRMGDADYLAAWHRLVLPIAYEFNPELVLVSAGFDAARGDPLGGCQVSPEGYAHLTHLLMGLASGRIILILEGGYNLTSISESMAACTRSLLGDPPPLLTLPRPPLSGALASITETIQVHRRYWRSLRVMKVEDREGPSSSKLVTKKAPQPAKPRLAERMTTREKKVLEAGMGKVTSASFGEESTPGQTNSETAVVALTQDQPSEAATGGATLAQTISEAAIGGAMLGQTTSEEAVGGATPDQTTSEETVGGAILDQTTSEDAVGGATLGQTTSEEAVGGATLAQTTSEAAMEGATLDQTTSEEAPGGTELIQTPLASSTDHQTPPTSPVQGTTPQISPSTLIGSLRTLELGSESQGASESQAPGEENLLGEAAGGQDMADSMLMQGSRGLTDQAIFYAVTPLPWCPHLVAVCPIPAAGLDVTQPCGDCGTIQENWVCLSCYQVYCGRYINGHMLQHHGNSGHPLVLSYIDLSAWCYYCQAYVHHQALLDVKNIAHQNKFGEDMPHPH
The experiment in a line: Inhibition of recombinant human full length HDAC6 expressed in baculovirus infected Sf9 insect cells using p53 (379 to 382 residues) derived RHKKAc as substrate preincubated for 5 to 10 mins followed by substrate addition measured after 2 hrs by fluorescence assay.

A short description of series [2]: Half life in mouse liver microsomes at 200 uM in presence of NADPH by LC-MS/MS analysis. In kind it is ADME, microsome.
For series [3], the system named is B16. The experiment in a line: Antiproliferative activity against mouse B16 cells at 1 to 15 uM after 48 hrs by MTS assay. It counts as functional, cell-based. A general note: Formazan colour is commonly taken as a measure of viable cells.
The target in series [4] is T2, Protein deacetylase HDAC6 (Mus musculus) (UniProt Q9Z2V5).
T2 sequence (whole entry): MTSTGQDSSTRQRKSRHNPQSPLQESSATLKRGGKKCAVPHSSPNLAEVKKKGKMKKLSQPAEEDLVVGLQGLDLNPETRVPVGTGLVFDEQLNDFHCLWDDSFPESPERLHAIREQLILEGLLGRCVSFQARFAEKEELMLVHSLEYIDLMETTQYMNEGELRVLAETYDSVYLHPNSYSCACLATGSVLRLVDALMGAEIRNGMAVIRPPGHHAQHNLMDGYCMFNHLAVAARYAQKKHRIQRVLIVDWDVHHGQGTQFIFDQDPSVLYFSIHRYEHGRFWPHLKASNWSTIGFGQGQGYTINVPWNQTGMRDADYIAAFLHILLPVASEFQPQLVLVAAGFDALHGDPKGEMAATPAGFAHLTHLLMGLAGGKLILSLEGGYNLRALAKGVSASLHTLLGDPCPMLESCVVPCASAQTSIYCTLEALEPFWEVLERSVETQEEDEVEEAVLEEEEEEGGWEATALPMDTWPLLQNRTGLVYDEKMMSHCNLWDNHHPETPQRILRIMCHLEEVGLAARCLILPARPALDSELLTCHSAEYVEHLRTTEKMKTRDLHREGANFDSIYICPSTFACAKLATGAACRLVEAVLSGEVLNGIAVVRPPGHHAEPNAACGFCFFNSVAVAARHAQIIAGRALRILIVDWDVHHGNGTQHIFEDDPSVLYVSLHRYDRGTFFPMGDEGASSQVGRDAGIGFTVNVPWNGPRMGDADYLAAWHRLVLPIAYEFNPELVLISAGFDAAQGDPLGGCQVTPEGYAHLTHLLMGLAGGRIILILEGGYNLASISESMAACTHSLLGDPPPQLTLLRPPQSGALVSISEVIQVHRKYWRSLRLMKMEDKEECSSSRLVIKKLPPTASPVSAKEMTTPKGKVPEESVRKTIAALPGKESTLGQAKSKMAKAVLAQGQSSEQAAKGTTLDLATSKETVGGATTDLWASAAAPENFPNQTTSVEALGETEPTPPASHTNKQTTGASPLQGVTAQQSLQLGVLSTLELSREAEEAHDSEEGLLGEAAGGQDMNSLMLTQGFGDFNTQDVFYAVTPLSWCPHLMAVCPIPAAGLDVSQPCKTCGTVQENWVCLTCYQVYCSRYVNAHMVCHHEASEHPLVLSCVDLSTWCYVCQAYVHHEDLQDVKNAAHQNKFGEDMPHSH
The experiment in a line: Inhibition of HDAC6 in C57BL/6 mouse primary peritoneal macrophages assessed as decrease in IL-10 production at 3 uM after 24 hrs by ELISA. Summed up:
(§1)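 Cells (primary peritoneal elicited macrophages from C57BL/6 mice, or RAW264.7 murine macrophages) stimulated with LPS 1 µg/mL, with or without 3 µM compound, for 24 h; supernatants collected and IL-10 quantified by ELISA; statistics versus untreated cells.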

The species entered for series [5] is Mus musculus. Description: Antiproliferative activity against mouse SM1 cells at 1 to 15 uM after 48 hrs by MTS assay. It counts as functional, cell-based.
For series [6], the species on record is Mus musculus. Description: Antiproliferative activity against mouse FcMCL cells at 1 to 15 uM after 48 hrs by MTS assay. It counts as functional, cell-based.
Series [7] relates to Mus musculus. The experiment in a line: Antitumor activity against mouse B16-F10-luc cells xenografted in C57BL/6 SCID mouse assessed as tumor growth inhibition at 20 mg/kg, ip administered daily for 20 days. In kind it is functional, organism-based.
Series [8] has as its target T3, Protein deacetylase HDAC6 (Homo sapiens) (UniProt Q9UBN7).
T3 sequence (whole entry): T1 sequence (Q9UBN7 whole entry)
Description: Inhibition of HDAC6 in human WM795 cells assessed as increase in acetylated histone H3 levels at 0.5 to 8 uM after 24 hrs by Western blot method. In kind it is cell-based. Summed up:
(§2)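 WM795 human melanoma cells were treated for 24 h across a range of concentrations. Protein extracts were run on SDS-PAGE and immunoblotted with antibodies to HDAC6, α-tubulin, acetylated α-tubulin, histone H3 and acetylated H3. A selective HDAC6 inhibitor and a pan-HDAC inhibitor were included on each blot as positive controls. Blots are representative of three independent experiments.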

The next series is filed under the species Homo sapiens. The experiment in a line: Selectivity ratio of IC50 for recombinant human full length HDAC8 expressed in baculovirus infected Sf9 insect cells to IC50 for recombinant human full length HDAC6 expressed in baculovirus infected Sf9 insect cells.
The target of series [9] is T3, Protein deacetylase HDAC6 (Homo sapiens). The experiment in a line: Inhibition of HDAC6 in human WM795 cells assessed as increase in acetylated alpha-tubulin levels at 0.5 to 8 uM after 24 hrs by Western blot method. It counts as cell-based. Summed up:
as §2
A general note: In western blotting, separated proteins are transferred to a membrane and probed.

Series [10] can be described thus: Half life in human liver microsomes at 200 uM in presence of NADPH by LC-MS/MS analysis. In kind it is ADME, microsome. For orientation: Liver microsomes are a subcellular fraction often used to study metabolism.
Series [11] can be described thus: Antitumor activity against mouse B16-F10-luc cells xenografted in C57BL/6 mouse assessed as mouse survival rate at 20 mg/kg, ip administered daily for 22 days (reference value: 40%). It counts as functional. To be noted: 528 h.
In series [12] the target is T2, Protein deacetylase HDAC6 (Mus musculus). Description: Inhibition of HDAC6 in mouse RAW264.7 cells assessed as decrease in IL-10 production at 3 uM after 24 hrs by ELISA. In kind it is cell-based. Put shortly: as §1
Series [13] has as its system Mus musculus. Description: Antitumor activity against mouse B16-F10-luc cells xenografted in C57BL/6 mouse assessed as reduction in tumor volume at 20 mg/kg, ip administered daily for 22 days. It counts as functional, organism-based. Summed up: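 C57BL/6 mice implanted subcutaneously with B16-F10-luc WT cells; daily intraperitoneal dosing at 20 mg/kg for 22 days versus vehicle group; tumor volume and survival monitored throughout.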

Series [14] addresses T3, Protein deacetylase HDAC6 (Homo sapiens). Description: Inhibition of recombinant human full length HDAC6 expressed in baculovirus infected Sf9 insect cells up to 30 uM using p53 (379 to 382 residues) derived RHKKAc as substrate preincubated for 5 to 10 mins followed by substrate addition measured after 2 hrs by fluorescence assay.
The test system of series [15] is B16. Description: Antiproliferative activity against mouse B16 cells at lower concentration after 48 hrs by MTS assay. In kind it is functional, cell-based.
For series [16], the species on record is Mus musculus. The experiment in a line: Antiproliferative activity against mouse FcMCL cells at lower concentration after 48 hrs by MTS assay. In kind it is functional, cell-based.

Chain of Histone deacetylase 1 (Q13547 whole entry, the tested form may be a part): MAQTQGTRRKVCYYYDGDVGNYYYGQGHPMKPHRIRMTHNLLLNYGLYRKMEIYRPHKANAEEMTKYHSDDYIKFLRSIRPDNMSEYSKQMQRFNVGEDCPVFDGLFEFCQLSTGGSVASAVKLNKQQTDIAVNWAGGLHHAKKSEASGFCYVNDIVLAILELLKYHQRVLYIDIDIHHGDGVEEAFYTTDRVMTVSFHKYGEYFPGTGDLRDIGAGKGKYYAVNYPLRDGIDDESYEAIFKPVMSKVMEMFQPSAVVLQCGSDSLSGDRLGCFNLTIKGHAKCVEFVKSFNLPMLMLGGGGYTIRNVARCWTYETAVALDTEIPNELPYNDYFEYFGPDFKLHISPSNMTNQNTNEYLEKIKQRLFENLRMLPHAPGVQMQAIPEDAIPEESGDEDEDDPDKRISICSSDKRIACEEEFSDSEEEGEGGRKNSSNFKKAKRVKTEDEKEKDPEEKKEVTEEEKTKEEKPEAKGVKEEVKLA

On to `CCCCN(C(=O)Nc1cccc(N(C)C)c1)c1ccc(C(=O)NO)cc1`, for which the values for the concentration for half-maximal inhibition (IC50) (on Histone deacetylase 1; in [1] (read-out: IC50)) were greater than 30 µM and 1.79 µM, respectively.

In the case of `CCCCN(Cc1ccc(NC(=O)CN)cc1)C(=O)Nc1ccccc1`, in [1] (sf9), the concentration for half-maximal inhibition (IC50) result is recorded as “Not Active”.

Take `CCCCN(Cc1ccc(/C(N)=N/O)cc1)C(=O)Nc1ccccc1`: the 50% inhibitory concentration (IC50) result in series [1] (sf9) was “Not Active”.

Turning to `CC(C)CN(Cc1ccc(C(=O)NO)cc1)C(=O)Nc1ccccc1`, the half-inhibitory concentration (IC50) is 6.13 µM at Histone deacetylase 1 and 0.012 µM in series [1] (read-out: IC50).

Turning to `CCCCN(Cc1ccc(NC(=O)[C@H](C)N)cc1)C(=O)Nc1ccccc1`, in series [1] (sf9), the half-maximal inhibitory concentration (IC50) entry is given as “Not Active”.

Consider `CCCCN(Cc1ccc(C(=O)NO)cc1)C(=O)Nc1ccc2cn[nH]c2c1`, for which the results for the half-life at 200 µM in series [2] and in [10] were 3.98 h and 6.8 h, respectively. Besides, the outcome in the series with B16 [3], in the series filed under Mus musculus [5], in the series filed under Mus musculus [6] and with Mus musculus [13] was Active. The inhibition result in [4], in series [9] and in [12] was “Active” each time. The TGI result in the series with Mus musculus [7] was “inactive”. Moreover, in [8], the inhibition entry was “inactive”. Moreover, the Ratio IC50 in the series filed under Homo sapiens is greater than 500. Moreover, the survival at 20 mg/kg in series [11] was determined as 100%. Moreover, the IC50 in series [1] (read-out: IC50) was 0.0016 µM.

With `CCCCN(Cc1ccc(C(=O)NO)cc1)C(=O)Nc1cc(C)ccn1`, the half-maximal inhibitory concentration (IC50) at Histone deacetylase 1 worked out at 7.54 µM; in [1] (read-out: IC50), 0.043 µM.

`CCCCN(Cc1ccc(C(=O)NO)cc1)C(=O)Nc1ncccn1`: the result with B16 [3], in the series listed under Mus musculus [5] and in the series listed under Mus musculus [6] was Active. The inhibition result in series [8] is “inactive”. In addition, the inhibition entry in [9] was “Active”. Besides, the half-inhibitory concentration (IC50) in series [1] (read-out: IC50) was 0.006 µM.

In the case of `O=C(O)c1ccc(CN(CCCCO)C(=O)Nc2ccccc2)cc1`, in [14], the inhibition result was “inactive”. The IC50 entry in [1] (sf9) is on record as “Not Active”.

Regarding `O=C(NO)c1ccc(CN(CCCCO)C(=O)Nc2ccccc2)cc1`, the Ratio IC50 in the series listed under Homo sapiens was greater than 500. Moreover, the IC50 was found to be 2.91 µM at Histone deacetylase 1 and 0.00087 µM in series [1] (read-out: IC50).

In the case of `CCCCN(Cc1ccc(C(=O)NO)cc1)C(=O)NCCN1CCCC1`, the results for the IC50 (at Histone deacetylase 1; in [1] (read-out: IC50)) were 14.4 µM and 0.074 µM, respectively.

Regarding `CCCCN(Cc1ccc(C(=O)NO)cc1)C(=O)Nc1ccccc1`, in [8], the inhibition entry is “inactive”. Moreover, in [9], the inhibition result was “Active”.

Regarding `CN1CCc2c(c3ccccc3n2Cc2ccc(C(=O)NO)cc2)C1`, in the series on Mus musculus [13], the result was Active.

With `CCCCN(Cc1ccc(C(=O)NO)cc1)C(=O)Nc1cccc(N(C)C)c1`, the outcome in the series with B16 [15] and in the series filed under Mus musculus [16] was Active. Moreover, the inhibition result in series [8] was “inactive”. Besides, the Ratio IC50 in the series filed under Homo sapiens is greater than 500. Moreover, in [9], the inhibition entry was “Active”. Also, the concentration for half-maximal inhibition (IC50) in series [1] (read-out: IC50) was determined as 0.0017 µM.

`CCCCN(Cc1ccc(N(O)C=O)cc1)C(=O)Nc1ccccc1`: the concentration for half-maximal inhibition (IC50) was greater than 30 µM at Histone deacetylase 1 and 1.02 µM in series [1] (read-out: IC50).
